In BindingDB's records for doi:10.1021/jm990942i (University of Montpellier, 2000):

Target: Gastrin-releasing peptide receptor (Rattus norvegicus, UniProt P52500)
Test: In vitro binding affinity against bombesin / GRP receptors on rat pancreatic acini.
How it was run: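 Male Wistar rat dispersed pancreatic acini (about 1 mg/mL protein) incubated 60 min at 37 °C with 20 pM (3-[125I]iodotyrosyl15)GRP and varying analogue; pellet centrifuged at 10000g, washed twice, counted. Nonspecific binding with 10 μM unlabeled BN. Specific binding as %, mean ± SD of three experiments in duplicate.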

Gastrin-releasing peptide receptor, sequence (P52500 whole entry N28S): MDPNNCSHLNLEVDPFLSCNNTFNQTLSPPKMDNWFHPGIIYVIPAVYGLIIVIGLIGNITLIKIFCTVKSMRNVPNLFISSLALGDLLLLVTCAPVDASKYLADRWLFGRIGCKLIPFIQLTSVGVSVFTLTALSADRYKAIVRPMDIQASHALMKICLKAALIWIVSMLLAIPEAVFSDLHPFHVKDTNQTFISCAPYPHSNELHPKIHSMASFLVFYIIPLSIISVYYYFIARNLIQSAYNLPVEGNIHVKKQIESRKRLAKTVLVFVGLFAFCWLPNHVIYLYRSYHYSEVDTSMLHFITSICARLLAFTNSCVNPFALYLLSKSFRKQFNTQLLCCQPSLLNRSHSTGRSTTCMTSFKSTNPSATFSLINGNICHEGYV

Structure (SMILES)	Ki [nM]
CC(C)CC(NC(=O)C(CC(C)C)NC(=O)C(Cc1cnc[nH]1)NC(=O)Cn1c(=O)n(CCNC(=O)C(Cc2c[nH]c3ccccc23)NC(=O)C(CCC(N)=O)NC(=O)[C@H](N)Cc2ccccc2)c(=O)c2ccccc21)C(N)=O (some centres not stated) [Bombesin analogues]	> 1000
CC(C)CC(NC(=O)C(CC(C)C)NC(=O)C(Cc1cnc[nH]1)NC(=O)[C@H](Cc1ccccc1)N1CC[C@H](NC(=O)C(C)NC(=O)C(Cc2c[nH]c3ccccc23)NC(=O)C(CCC(N)=O)NC(=O)[C@H](N)Cc2ccccc2)C1=O)C(N)=O (some centres not stated) [Bombesin analogues]	> 1000
